Assay [1] in a line: Allosteric inhibition of SHP2 E76A mutant (unknown origin) expressed in Escherichia coli BL21(DE3) using DIFMUP as substrate preincubated for 20 mins followed by substrate addition measured after 20 mins by phosphatase assay. Also on record: species or system Homo sapiens. The essentials:
(§1)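 His-tagged SHP2 constructs expressed in E. coli BL21(DE3) (0.5 mM IPTG, 5 h, 30 °C) and Ni-column purified. 1.5 nM enzyme preincubated 20 min at room temperature with compound in 0.1 M sodium acetate pH 5.0. DIFMUP then added, 20 min further, fluorescence at 358/455 nm. Eight 3-fold dilutions, duplicate wells, IC50 from at least three independent experiments.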

Assay [2] concerns the target T1, Tyrosine-protein phosphatase non-receptor type 11 (Homo sapiens) (UniProt Q06124).
T1 sequence (whole entry): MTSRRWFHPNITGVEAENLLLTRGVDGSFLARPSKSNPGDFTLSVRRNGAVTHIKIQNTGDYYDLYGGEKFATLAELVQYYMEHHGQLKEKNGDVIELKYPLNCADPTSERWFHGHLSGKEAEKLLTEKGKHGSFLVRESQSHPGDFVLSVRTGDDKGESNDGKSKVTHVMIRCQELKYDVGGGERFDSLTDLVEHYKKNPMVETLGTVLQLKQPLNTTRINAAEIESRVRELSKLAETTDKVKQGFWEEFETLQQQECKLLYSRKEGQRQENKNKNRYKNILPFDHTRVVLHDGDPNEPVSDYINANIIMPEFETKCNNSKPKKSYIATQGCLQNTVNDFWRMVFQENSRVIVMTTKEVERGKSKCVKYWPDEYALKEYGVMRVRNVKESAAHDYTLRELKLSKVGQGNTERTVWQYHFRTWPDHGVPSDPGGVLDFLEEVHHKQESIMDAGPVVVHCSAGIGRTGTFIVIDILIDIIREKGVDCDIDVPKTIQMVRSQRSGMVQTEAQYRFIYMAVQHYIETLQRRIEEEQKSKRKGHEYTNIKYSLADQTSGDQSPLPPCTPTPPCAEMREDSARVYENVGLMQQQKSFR
Description: Allosteric inhibition of SHP2 in human SF268 cells stably expressing Yap-Luc reporter assessed as reduction in YAP transcriptional activity at 3 to 12 uM after 12 hrs by Yap-luciferase reporter gene assay. The assay is classed as cell-based. The method in brief:
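SF268 cells stably carrying a Yap-Luc reporter, in RPMI-1640 on 96-well plates, given inhibitor at 3, 6 and 12 μM on day 1. After 12 h, lysates read for Renilla luciferase, normalized to CellTiter-Glo signal; mean±s.d., n=3.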
(In a reporter assay the amount or activity of a reporter protein is the signal.)

For assay [3], the target named is T1, Tyrosine-protein phosphatase non-receptor type 11 (Homo sapiens). Description: Allosteric inhibition of SHP2 in human NCI-H661 cells assessed as downregulation of phosphorylated ERK1/2 levels at 20 uM after 2 hrs by Western blot analysis. In kind it is cell-based. The method in brief: (§2)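 NCI-H661 cells in 6-well plates exposed to inhibitor 2 h at 37 °C. RIPA lysates separated by SDS-PAGE, transferred to PVDF, milk-blocked, probed overnight at 4 °C for pERK1/2, ERK1/2, pAKT and AKT. Repeated at least three times.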

For assay [4] the target is unchanged. The assay is described as follows: Allosteric inhibition of SHP2 in human NCI-H661 cells assessed as downregulation of phosphorylated AKT levels at 20 uM after 2 hrs by Western blot analysis. In kind it is cell-based. The method in brief: as §2
For orientation: A western blot detects proteins with antibodies after separation by electrophoresis.

The target of assay [5] is Tyrosine-protein phosphatase non-receptor type 11 (Homo sapiens, UniProt Q06124). The assay is described as follows: Allosteric inhibition of SHP2 PTP domain (unknown origin) expressed in Escherichia coli BL21(DE3) using DIFMUP as substrate preincubated for 20 mins followed by substrate addition measured after 20 mins by phosphatase assay. The method in brief:
as §1

Calls of active or inactive are those of the source. No cut-off for these calls is given here. A value given as a limit tells only on which side of the number the result lay.

In general, IC50 refers to the concentration that gives 50% inhibition. Lower therefore signals greater potency.

`CC1(N)CCN(c2nc(-c3ccc4cc(C#N)ccc4c3)cs2)CC1` yielded a half-maximal inhibitory concentration (IC50) in assay [1] of 1.37 µM. Same read-out and setting: in the case of `CN1CCC(Nc2nc(-c3ccc4ccccc4c3)cs2)CC1` it was 2.81 µM. `c1ccc2cc(-c3csc(NC4CCNCC4)n3)ccc2c1` came in with an IC50 in assay [1] of 0.73 µM.

For `COC(=O)c1ccc(-c2cccc(-c3csc(N4CCC(C)(N)CC4)n3)c2)cc1`, the 50% inhibitory concentration (IC50) in assay [1] turned out to be 3.28 µM.

`CC1(C)CC(Nc2nc(-c3ccc(-c4ccccc4)cc3)cs2)CC(C)(C)N1`: in assay [1], 5.32 µM corresponded to half-maximal inhibition (IC50).

Take `CC1(N)CCN(c2nc(-c3cc4ccccc4s3)cs2)CC1`: the inhibition entry in assay [2], in assay [3] and in assay [4] was “inactive” in each case. Further, the IC50 in assay [1] is > 100 µM.

In turn, `COC(=O)c1ccc2cc(-c3csc(N4CCC(C)(N)CC4)n3)ccc2c1` yielded an IC50 in assay [1] of 1.08 µM. Molecule `COc1ccc2cc(-c3csc(N4CCC(C)(N)CC4)n3)ccc2c1` displayed an IC50 in assay [1] of 2.46 µM. For the molecule `CC1(C)CC(Nc2nc(-c3cccc(-c4ccccc4)c3)cs2)CC(C)(C)N1`, in assay [1], the IC50 was 3.27 µM. Molecule `CC1CN(c2nc(-c3ccc4ccccc4c3)cs2)CC(C)N1` (stereo unspecified) yielded an IC50 in assay [1] of 12.3 µM. Still for that read-out and setting: in the case of `CC1(N)CCN(c2nc(-c3ccc(-c4ccc(O)cc4)cc3)cs2)CC1` it was 20.3 µM. On to `CC1(C)CC(Nc2nc(-c3ccccc3)cs2)CC(C)(C)N1`, for which the concentration for half-maximal inhibition (IC50) in assay [5] is > 100 µM; in assay [1], 19.1 µM. `CC1(N)CCN(c2nc(-c3ccc4cc(F)ccc4c3)cs2)CC1` gave an IC50 in assay [1] of 1.27 µM. Same read-out and setting: in the case of `CC1(N)CCN(c2nc(-c3ccc(-c4ccc(F)cc4)cc3)cs2)CC1` it was 14.2 µM; in that of `NCC1CCCN(c2nc(-c3ccc4ccccc4c3)cs2)C1` (stereo unspecified), 52.8 µM.

`CC1(N)CCN(c2nc(-c3cccc(-c4ccccc4)c3)cs2)CC1` gave a 50% inhibitory concentration (IC50) in assay [1] of 3.62 µM. Still for that read-out and setting: the same measure for `CC1(N)CCN(c2nc(-c3ccc4cc(CO)ccc4c3)cs2)CC1`: > 100 µM; for `CC1(N)CCN(c2nc(-c3cccc4c3oc3ccccc34)cs2)CC1`: 46.5 µM.

In assay [1], `c1ccc2cc(-c3csc(NC4CCNC4)n3)ccc2c1` (stereo unspecified) had an IC50 of 1.65 µM. Same read-out and setting: in the case of `CC1(N)CCN(c2cnc(-c3cccc(Cl)c3Cl)c(N)n2)CC1` it was 0.12 µM; in that of `c1ccc2cc(-c3csc(NCC4CCCNC4)n3)ccc2c1` (stereo unspecified), 1.49 µM. Regarding `CC1(N)CCN(c2nc(-c3ccc4cc(Cl)ccc4c3)cs2)CC1`, the half-inhibitory concentration (IC50) in assay [1] worked out at 2.68 µM. On the same count and under the same terms, in the case of `CC1(N)CCN(c2nc(-c3cccc(-c4ccc(C#N)cc4)c3)cs2)CC1` it was 1.76 µM. `CC1(C)CC(Nc2nc(-c3ccc4ccccc4c3)cs2)CC(C)(C)N1` yielded a half-inhibitory concentration (IC50) in assay [1] of 2.55 µM.

In assay [1], `CC1(N)CCN(c2nc(-c3ccc4cc(C(=O)O)ccc4c3)cs2)CC1` displayed an IC50 of 51.7 µM. Same read-out and setting: in the case of `CC1(N)CCN(c2nc(-c3cnc4ccccc4c3)cs2)CC1` it was 52.3 µM.

In assay [1], `CC1(N)CCN(c2nc(-c3ccc4ccccc4c3)cs2)CC1` displayed an IC50 of 1.48 µM.
